Screening results: PubChem BioAssay, several laboratories
Sampled rows, rich in hits. Any-hit rate of the full collection: about 1%.
hK5 inh – human KLK5 protease inhibitors, primary screen, biochemical, 1536-well. 0.59% of 210,000 active. recombinant hK5, fluorogenic AMC substrate cleavage. Kallikrein-5 (Homo sapiens), Q9Y337. inhibition, % at 5 µM;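 active = inhibition of 40% or more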
Target sequence (Q9Y337 67-293 limits assumed): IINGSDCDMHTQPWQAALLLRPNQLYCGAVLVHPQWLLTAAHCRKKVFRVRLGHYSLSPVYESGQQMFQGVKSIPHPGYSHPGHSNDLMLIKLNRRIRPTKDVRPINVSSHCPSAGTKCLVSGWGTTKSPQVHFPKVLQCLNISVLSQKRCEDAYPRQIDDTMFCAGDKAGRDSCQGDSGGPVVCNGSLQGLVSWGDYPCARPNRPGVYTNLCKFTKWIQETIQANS
thrombin 1536 – human alpha-thrombin inhibitors, primary screen, counter-screen for coagulation protease inhibitor project, biochemical, 1536-well, fluorogenic AMC substrate; Prothrombin (Homo sapiens), P00734; Boc-VPR-AMC fluorogenic substrate cleavage; inhibition, % at 5 µM; 0.26% of 220,000 active;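 active = inhibition at or above 40%; inactive = inhibition below 40%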
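System: human alpha-thrombin protein; Compound dosing: one concentration per compound, 5 µM, with 0.2% DMSO; Timing: reaction at room temperature; Technique: AMC fluorescence, 355/460 nm; Controls: enzyme without compound as high, wells lacking enzyme as low.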
Furin inh – human furin inhibitors, primary screen, biochemical, fluorescence intensity; P09958; purified furin, fluorogenic substrate cleavage; inhibition, % at 20 µM or 30 µM; 0.061% of 220,000 active; AID 463115, 2010; in the data active = inhibition above about 25%
FXIa inh 1536 – human FXIa protease inhibitors, primary screen, biochemical, 1536-well; inhibition, % at 5 µM; Coagulation factor XI (Homo sapiens), P03951; 0.14% of 220,000 active; purified FXIa, Boc-Glu-Ala-Arg-AMC fluorogenic substrate;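 active = inhibition of at least 40%; inactive = inhibition below 40%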;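 also: fluorescence of freed AMC excited at 355 nm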
HSV augment – enhancers of HSV replication in host cells, fold increase, host cell viability; HSV replication augmentation in cells; maximum fold increase; 0.005% of 220,000 active; AID 1956, 2009; in the data active = maximum fold increase above about 1.5; inconclusive = no clear call, values can overlap the other calls; tested in PC3 cells
FXIIa inh 1536 – human FXIIa protease inhibitors, primary screen, biochemical, 1536-well; Coagulation factor XII (Homo sapiens), P00748; 0.3% of 220,000 active; purified FXIIa, Boc-QGR-AMC fluorogenic substrate, 2 h; inhibition, % at 5 µM; in the data active = inhibition above about 40%
A number is an active result; . = inactive; ? = inconclusive; / = no result shown.

SMILES	hK5 inh	thrombin 1536	Furin inh	FXIa inh 1536	HSV augment	FXIIa inh 1536
Cc1nn(-c2ccccc2)c(C)c1C(=O)NNC(=O)C(F)(F)F	.	.	.	.	.	.
CCOC(=O)c1cc(CC)sc1/N=C/C1=C(O)CCCC1=O	.	.	37	.	.	.
Cc1c(NC(=O)c2ccc(Br)o2)cccc1C(=O)O	.	.	.	.	.	45.3
O=C(Nc1ccc(F)cc1F)c1ccc(-n2cncn2)nc1	.	44	.	.	.	.
COc1cc(C(=O)Nc2ccc(S(=O)(=O)Nc3cc(C)on3)cc2)cc(OC)c1OC	47.0	.	.	.	.	.
CO[C@H]1O[C@@H]2O[C@@]3(C)CC[C@H]4[C@H](C)CC[C@@H]([C@H]1C)[C@@]24OO3	/	/	/	/	.	/
O=C1NCC(O)=C1C=Nc1ccccc1O	.	.	.	.	.	.
O=C(NC1CCCC1)C1CCCN1C(=O)Nc1ccccc1Cl (centres undefined)	.	.	.	.	/	.
CCCCc1ccc(C(=O)NC(C(=O)O)C(C)C)cc1 (centres undefined)	.	.	.	.	.	.
CC(C)c1ccc(CN(C(=O)/C=C/c2ccco2)C2CCS(=O)(=O)C2)cc1 (centres undefined)	.	.	.	.	.	.
O=C(O)c1cc([N+](=O)[O-])ccc1NCCc1ccccc1	.	.	.	.	.	.
O=C1CC(Sc2ccc(Cl)cc2)C(=O)N1c1ccc2c(c1)OCCO2 (centres undefined)	53	.	.	44	.	.
O=C(NCC(=O)N1CCN(S(=O)(=O)/C=C/c2ccccc2)CC1)c1ccccc1F	.	/	.	.	.	57
O=C(C1Cc2ccccc2CN1S(=O)(=O)c1cccs1)N1CCCCC1 (centres undefined)	.	.	28.1	.	.	.
Fc1ccc(Cn2cccc2C2=NC(c3ccccc3)CO2)cc1 (centres undefined)	.	.	.	.	.	.
COc1ccc(-c2ccc(CCC(=O)O)n2-c2ccccc2O)cc1	.	59	.	.	.	.
CCOc1cc(C=O)cc(Br)c1OCC(N)=O	.	.	.	.	.	.
O=C(/C=C/c1ccc(S(=O)(=O)N2CCOCC2)cc1)NCc1ccccc1	.	.	.	.	.	.
O=C(CN1CCCN(Cc2ccc(F)cc2Cl)C1=O)NC1CCCC1	.	.	.	.	.	.
Cc1nnc(SCC(=O)Nc2ccc(Oc3ccccc3)cc2)n1N	.	.	.	.	.	.
Cc1ccc(NC(=O)CN(c2ccccc2)S(=O)(=O)N(C)C)cc1C	43	.	.	.	.	.
CC(NC(=O)CSCc1ccccc1Br)c1ccccc1 (centres undefined)	.	.	.	.	.	.
COc1ccc(N2C(N)=C(C#N)C(c3cccnc3)C3=C2CC(C)(C)CC3=O)cc1 (centres undefined)	51.2	.	.	.	.	.
COc1ccc(N(CC(=O)NCc2cccnc2)S(=O)(=O)c2ccccc2[N+](=O)[O-])c(OC)c1	.	.	.	.	.	.
COc1ccc(-c2nc(-c3ccccn3)nc(N3CCN(C)CC3)c2C#N)cc1	.	.	.	.	.	.
SMILES	hK5 inh	thrombin 1536	Furin inh	FXIa inh 1536	HSV augment	FXIIa inh 1536
Cc1ccc(C2C=C(c3ccccc3)Nc3nc(N4C(=O)CCC4=O)nn32)cc1 (centres undefined)	.	48.1	.	.	.	.
CCCC(CCC)=NNC(=O)c1ccccc1F	.	.	.	.	.	.
COc1ccc(CN(C(=O)c2snc(C(N)=O)c2N)C(C(=O)NC(C)(C)C)c2ccco2)cc1 (centres undefined)	.	.	.	.	.	43
NC(=O)c1ccsc1NC(=O)c1nc(-c2ccccc2)n(-c2ccccc2)n1	.	44	.	.	.	.
Cc1cc(N/N=C/c2ccccc2O)nc(N2CCOCC2)n1	.	.	.	.	.	.
Nn1c(C2CCCCC2)nc2ccccc2c1=O	.	.	.	58.4	.	61.5
N/C(=N\OC(=O)c1cccc(Cn2cc(C(F)(F)F)ccc2=O)c1)c1ccccc1	.	.	.	.	.	.
O=C(c1ccc(Cl)cc1)N1CCCCC(Cl)C1=O (centres undefined)	.	.	.	.	.	.
O=C1Nc2c(c(=O)[nH]c(=O)n2-c2ccccc2)C1(Nc1ncccn1)C(F)(F)F (centres undefined)	156	.	.	.	.	.
O=C(c1ccco1)N1CCN(C(=O)N2c3ccccc3Sc3ccccc32)CC1	42.9	103.8	.	.	.	.
CC1CCC(NC(=O)c2ccc(NC(=O)c3ccc(=O)[nH]c3)cc2)CC1 (centres undefined)	.	.	.	.	/	.
C/C(=N\NC(=O)CCC(=O)Nc1ccc(C)c(C)c1)c1cccs1	.	.	.	.	.	.
N=C1/C(=C\c2ccc(OC(=O)c3ccco3)cc2)C(=O)N=C2SC=NN12	57.8	.	.	.	.	.
CCCS(=O)(=O)N1CCCC(c2nc(-c3ccc(OC)cc3)no2)C1 (centres undefined)	.	.	.	.	.	.
COc1ccc(S(=O)(=O)N2CCCCC2)cc1NC(=O)CN(C)C1CCCCC1	.	/	.	.	.	49
CCCc1nnc(SCC(=O)N2CCCCC2)n1CC1CCCO1 (centres undefined)	56.8	.	.	.	.	.
Cc1cccc(CCNC(=O)C2CCC(=O)N2Cc2ccc(F)cc2)c1 (centres undefined)	.	.	.	.	.	.
CC1OC(O[C@H]2CC[C@]3(C)C4C=C[C@]56OC[C@@]7(CC[C@@H](C)[C@H](C)C75)[C@H](O)C[C@@]6(C)[C@]4(C)CC[C@H]3C2(C)C)C(OC2OC(CO)C(O)C(O)C2OC2OCC(O)C(O)C2O)C(O)C1O (some centres undefined)	.	55	.	.	/	.
c1ccc(N2OCC3Cn4c(nc5ccccc54)C32)cc1 (centres undefined)	.	.	.	.	.	.
O=C(Nc1ccc(Nc2ccccc2)cc1)c1ccc(Br)o1	.	.	.	.	/	.
COc1cc(/C=C/C(=O)OCC(=O)NC(=O)NC(C)C)ccc1O	.	.	27.2	.	.	.
Cc1ccsc1C(=O)NNC(=O)C1CC=CCC1C(=O)O (centres undefined)	55	.	.	.	.	.
CCC(C)/C=C/C1=CC2=C(Cl)C(=O)C3(C)OC(=O)C(C(=O)C(C)C(C)O)C3C2=CO1 (centres undefined)	.	.	.	.	.	.
CCC(=O)Nc1ccc(/C(C)=N\NS(=O)(=O)c2ccc(C)cc2)cc1	.	.	.	.	.	.
Cc1ccsc1C(=O)NCCC(c1ccccc1)c1ccccc1	.	.	.	.	.	48
